Results reported in ChEMBL document CHEMBL1629643, “Naturally occurring Class A ss-lactamases from the Burkholderia cepacia complex” (Antimicrob Agents Chemother, 2009).
Converted amounts (≈) assume the structure as drawn.

Experiments:
Format in all cases: functional
Burkholderia cenocepacia [1] = assay: Antimicrobial activity against Burkholderia cenocepacia 07-34 expressing beta-lactamase PenB1
Procedure, shortened: (§1)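 MICs measured by broth microdilution and by Etest on clinical B. cenocepacia isolates grown for 18 h in Trypticase soy broth (30°C and 37°C). Susceptibility was read against CLSI guidelines.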

Burkholderia cenocepacia [2] = assay: Antimicrobial activity against Burkholderia cenocepacia 09-54 expressing beta-lactamase PenB2; procedure, shortened: as §1
Burkholderia cenocepacia [3] = assay: Antimicrobial activity against Burkholderia cenocepacia 212 expressing beta-lactamase PenB3; procedure, shortened: as §1
Burkholderia cenocepacia [4] = assay: Antimicrobial activity against Burkholderia cenocepacia 5007902 expressing beta-lactamase PenB4; procedure, shortened: as §1
Burkholderia cenocepacia [5] = assay: Antimicrobial activity against Burkholderia cenocepacia 07-34 expressing beta-lactamase PenB1 in presence of 4 ug/ml beta-lactamase inhibitor clavulanic acid
Procedure, shortened: (§2)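 Cultured in Trypticase soy broth at 30°C and 37°C for 18 h. MICs by broth microdilution and Etest, read against CLSI guidelines.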

Burkholderia cenocepacia [6] = assay: Antimicrobial activity against Burkholderia cenocepacia 09-54 expressing beta-lactamase PenB2 in presence of 4 ug/ml beta-lactamase inhibitor clavulanic acid; procedure, shortened: as §2
Burkholderia cenocepacia [7] = assay: Antimicrobial activity against Burkholderia cenocepacia 212 expressing beta-lactamase PenB3 in presence of 4 ug/ml beta-lactamase inhibitor clavulanic acid; procedure, shortened: as §2
Burkholderia cenocepacia [8] = assay: Antimicrobial activity against Burkholderia cenocepacia 5007902 expressing beta-lactamase PenB4 in presence of 4 ug/ml beta-lactamase inhibitor clavulanic acid; procedure, shortened: as §2
Escherichia coli [9] = assay: Antimicrobial activity against Escherichia coli TOP10 harboring beta-lactamase PenB1
Procedure, shortened: (§3)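 MICs by broth microdilution and Etest, interpreted per CLSI guidelines. Strains tested were host E. coli TOP10, and TOP10 carrying pBcSau13 (pBK-CMV vector, kanamycin-resistant) holding a Sau3AI fragment of B. cenocepacia 212 DNA that encodes PenB1.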

Escherichia coli [10] = assay: Antimicrobial activity against Escherichia coli TOP10 harboring beta-lactamase PenB1 in presence of 4 ug/ml beta-lactamase inhibitor clavulanic acid
Procedure, shortened: (§4)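 E. coli TOP10 host, either plain or carrying the pBK-CMV clone pBcSau13 with the B. cenocepacia 212 insert. MICs by broth microdilution and Etest, read against CLSI guidelines.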

Escherichia coli [11] = assay: Antimicrobial activity against Escherichia coli TOP10; procedure, shortened: as §3
Escherichia coli [12] = assay: Antimicrobial activity against Escherichia coli TOP10 in presence of 4 ug/ml beta-lactamase inhibitor clavulanic acid; procedure, shortened: as §4

| SMILES | MIC (Burkholderia cenocepacia [1]) | MIC (Burkholderia cenocepacia [2]) | MIC (Burkholderia cenocepacia [3]) | MIC (Burkholderia cenocepacia [4]) | MIC (Burkholderia cenocepacia [5]) | MIC (Burkholderia cenocepacia [6]) | MIC (Burkholderia cenocepacia [7]) | MIC (Burkholderia cenocepacia [8]) | MIC (Escherichia coli [9]) | MIC (Escherichia coli [10]) | MIC (Escherichia coli [11]) | MIC (Escherichia coli [12]) |
| --- | --- | --- | --- | --- | --- | --- | --- | --- | --- | --- | --- | --- |
| CO/N=C(\C(=O)N[C@@H]1C(=O)N2C(C(=O)[O-])=C(C[N+]3(C)CCCC3)CS[C@H]12)c1csc(N)n1 | 32 µg/mL (≈ 66.6 µM) | 64 µg/mL (≈ 133 µM) | 64 µg/mL (≈ 133 µM) | 1 µg/mL (≈ 2.08 µM) |  |  |  |  |  |  |  |  |
| CC1(C)S[C@@H]2[C@H](NC(=O)[C@H](N)c3ccc(O)cc3)C(=O)N2[C@H]1C(=O)O [AMOXICILLIN] | 512 µg/mL (≈ 1400 µM) | 512 µg/mL (≈ 1400 µM) | 512 µg/mL (≈ 1400 µM) | 512 µg/mL (≈ 1400 µM) | 512 µg/mL | 512 µg/mL | 512 µg/mL | 512 µg/mL | 512 µg/mL (≈ 1400 µM) | 16 µg/mL | 4 µg/mL (≈ 10.9 µM) | 4 µg/mL |
| C[C@H]1[C@H](NC(=O)/C(=N\OC(C)(C)C(=O)O)c2csc(N)n2)C(=O)N1S(=O)(=O)O [AZTREONAM] | 4 µg/mL (≈ 9.19 µM) | 512 µg/mL (≈ 1180 µM) | 512 µg/mL (≈ 1180 µM) | 16 µg/mL (≈ 36.7 µM) |  |  |  |  | 0.5 µg/mL (≈ 1.15 µM) |  |  |  |
| CO/N=C(\C(=O)N[C@@H]1C(=O)N2C(C(=O)O)=C(COC(C)=O)CS[C@H]12)c1csc(N)n1 [CEFOTAXIME] | 1 µg/mL (≈ 2.2 µM) | 512 µg/mL (≈ 1120 µM) | 512 µg/mL (≈ 1120 µM) | 4 µg/mL (≈ 8.78 µM) |  |  |  |  | 0.25 µg/mL (≈ 0.549 µM) |  | 0.06 µg/mL (≈ 0.132 µM) |  |
| CO[C@@]1(NC(=O)Cc2cccs2)C(=O)N2C(C(=O)O)=C(COC(N)=O)CS[C@@H]21 [CEFOXITIN] | 512 µg/mL (≈ 1200 µM) | 512 µg/mL (≈ 1200 µM) | 512 µg/mL (≈ 1200 µM) | 512 µg/mL (≈ 1200 µM) |  |  |  |  | 8 µg/mL (≈ 18.7 µM) |  | 8 µg/mL (≈ 18.7 µM) |  |
